Data: ChEMBL document CHEMBL1127348, “3-Amino-5,5-dimethylhexanoic acid. Synthesis, resolution, and effects on carnitine acyltransferases” (J Med Chem, 1994)

Columns and labels:
[1] = target: T1, Carnitine O-palmitoyltransferase 1, muscle isoform (Rattus norvegicus, UniProt Q63704); assay: Tested against neonatal rat cardiac myocyte carnitine palmitoyltransferase 1
T1 sequence (Q63704 whole entry): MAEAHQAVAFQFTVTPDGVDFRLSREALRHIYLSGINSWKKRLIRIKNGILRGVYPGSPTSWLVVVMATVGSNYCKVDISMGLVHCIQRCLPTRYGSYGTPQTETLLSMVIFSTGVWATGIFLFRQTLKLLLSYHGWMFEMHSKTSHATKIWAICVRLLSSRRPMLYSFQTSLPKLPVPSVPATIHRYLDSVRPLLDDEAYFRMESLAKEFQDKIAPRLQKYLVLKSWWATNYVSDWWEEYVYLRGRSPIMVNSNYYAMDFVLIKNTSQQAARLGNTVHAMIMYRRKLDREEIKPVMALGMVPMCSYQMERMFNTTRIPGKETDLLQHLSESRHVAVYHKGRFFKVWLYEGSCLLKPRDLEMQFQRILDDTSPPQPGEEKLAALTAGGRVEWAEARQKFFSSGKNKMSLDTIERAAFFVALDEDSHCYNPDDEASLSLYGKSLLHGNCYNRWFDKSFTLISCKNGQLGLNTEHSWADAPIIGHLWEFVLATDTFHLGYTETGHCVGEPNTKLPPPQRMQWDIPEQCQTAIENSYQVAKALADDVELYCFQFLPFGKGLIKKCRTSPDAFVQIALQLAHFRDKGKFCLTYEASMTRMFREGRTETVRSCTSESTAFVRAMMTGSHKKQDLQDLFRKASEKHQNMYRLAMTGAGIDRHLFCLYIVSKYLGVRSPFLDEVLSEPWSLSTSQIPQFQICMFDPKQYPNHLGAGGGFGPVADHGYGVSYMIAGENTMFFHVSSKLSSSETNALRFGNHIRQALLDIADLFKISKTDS

[2] = target: T2, Carnitine O-palmitoyltransferase 2, mitochondrial (Rattus norvegicus, UniProt P18886); assay: Tested against neonatal rat cardiac myocyte carnitine palmitoyltransferase 2
T2 sequence (P18886 whole entry): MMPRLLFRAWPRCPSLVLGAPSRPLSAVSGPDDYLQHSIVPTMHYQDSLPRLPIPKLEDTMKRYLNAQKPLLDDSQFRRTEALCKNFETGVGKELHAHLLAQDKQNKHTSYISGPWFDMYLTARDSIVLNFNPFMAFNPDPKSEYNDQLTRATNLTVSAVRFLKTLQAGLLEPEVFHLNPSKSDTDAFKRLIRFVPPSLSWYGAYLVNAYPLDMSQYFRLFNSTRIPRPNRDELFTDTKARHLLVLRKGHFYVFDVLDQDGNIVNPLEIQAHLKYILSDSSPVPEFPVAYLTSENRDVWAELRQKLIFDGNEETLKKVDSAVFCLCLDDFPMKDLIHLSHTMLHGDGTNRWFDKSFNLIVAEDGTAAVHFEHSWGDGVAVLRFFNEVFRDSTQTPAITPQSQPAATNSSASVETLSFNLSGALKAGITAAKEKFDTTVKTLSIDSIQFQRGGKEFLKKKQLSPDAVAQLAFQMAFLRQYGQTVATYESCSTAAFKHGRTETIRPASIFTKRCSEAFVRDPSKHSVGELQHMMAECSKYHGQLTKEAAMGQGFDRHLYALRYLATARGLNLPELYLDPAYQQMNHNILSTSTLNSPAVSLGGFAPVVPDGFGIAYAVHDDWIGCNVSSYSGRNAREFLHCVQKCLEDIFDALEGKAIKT

[3] = target: T3, Carnitine O-palmitoyltransferase 1, liver isoform (Rattus norvegicus) (UniProt P32198); assay: Percent inhibition was measured on rat liver carnitine palmitoyltransferase at 5 uM
T3 sequence (whole entry): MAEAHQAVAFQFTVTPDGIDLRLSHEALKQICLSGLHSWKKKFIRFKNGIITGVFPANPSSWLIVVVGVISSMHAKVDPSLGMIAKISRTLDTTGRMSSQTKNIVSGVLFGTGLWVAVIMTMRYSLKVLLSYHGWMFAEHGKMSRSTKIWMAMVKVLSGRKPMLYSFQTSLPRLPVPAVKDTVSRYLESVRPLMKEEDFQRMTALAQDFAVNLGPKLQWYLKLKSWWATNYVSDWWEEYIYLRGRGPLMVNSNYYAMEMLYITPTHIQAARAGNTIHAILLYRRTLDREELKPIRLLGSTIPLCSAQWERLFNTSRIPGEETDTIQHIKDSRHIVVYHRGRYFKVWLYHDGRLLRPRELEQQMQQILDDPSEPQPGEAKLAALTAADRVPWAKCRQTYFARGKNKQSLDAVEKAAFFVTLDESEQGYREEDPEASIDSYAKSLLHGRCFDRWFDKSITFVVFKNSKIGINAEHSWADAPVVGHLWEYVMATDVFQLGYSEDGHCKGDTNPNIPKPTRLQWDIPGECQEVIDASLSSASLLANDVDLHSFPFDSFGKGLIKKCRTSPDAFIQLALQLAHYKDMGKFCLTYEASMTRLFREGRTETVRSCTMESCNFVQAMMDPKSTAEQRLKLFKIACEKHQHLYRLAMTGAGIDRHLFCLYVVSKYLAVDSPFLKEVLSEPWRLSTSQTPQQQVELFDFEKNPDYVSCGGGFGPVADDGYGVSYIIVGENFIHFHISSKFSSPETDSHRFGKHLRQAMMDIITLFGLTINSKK

[4] = target: T1, Carnitine O-palmitoyltransferase 1, muscle isoform; assay: Tested against neonatal rat cardiac myocyte carnitine palmitoyltransferase 1; no effect
[5] = substrate: C[N+](C)(C)CC(N)CC(=O)[O-]; assay: (§1) Kinetic constants tested against pigeon breast carnitine acyltransferase; settings: Columba livia
In short: (§2)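 Purified pigeon breast CAT, 25 °C, 1 mL. Reverse: 100 mM MOPS, 5 mM EDTA, 0.25 mM CoASH; started with varying D,L-acetylcarnitine; read at 232 nm. Inhibitor at 0, 5.00 or 10.00 mM final; points mean of 2–5 determinations; nonlinear regression fit.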

[6] = substrate: C[N+](C)(C)C[C@H](O)CC(=O)[O-]; assay: as §1; settings: Columba livia; in short: as §2

CC(C)(C)CC(O)CC(=O)O (configuration not stated)
Ki [1]: 3.6 mM | Ki [2]: 2.8 mM

CC(C)(C)C[C@@H](O)CC(=O)O
Ki [2]: 6.7 mM

C[N+](C)(C)C[C@H](O)CC(=O)[O-] [LEVOCARNITINE]
Ki [1]: 0.1 mM | Ki [2]: 0.1 mM

CC(C)(C)C[C@H](O)CC(=O)O
Ki [2]: 2.2 mM

CC(=O)NC(CC(=O)[O-])C[N+](C)(C)C (configuration not stated)
inhibition [3]: 15%

CC(C)(C)CC(N)CC(=O)O (configuration not stated)
Ki [4]: Not Active | Ki [2]: 20 mM

C[N+](C)(C)CC(N)CC(=O)[O-] (configuration not stated)
inhibition [3]: 64%

B1: Carnitine O-acetyltransferase (Homo sapiens), P43155 (protein)
chain: MLAFAARTVVKPLGFLKPFSLMKASSRFKAHQDALPRLPVPPLQQSLDHYLKALQPIVSEEEWAHTKQLVDEFQASGGVGERLQKGLERRARKTENWLSEWWLKTAYLQYRQPVVIYSSPGVMLPKQDFVDLQGQLRFAAKLIEGVLDFKVMIDNETLPVEYLGGKPLCMNQYYQILSSCRVPGPKQDTVSNFSKTKKPPTHITVVHNYQFFELDVYHSDGTPLTADQIFVQLEKIWNSSLQTNKEPVGILTSNHRNSWAKAYNTLIKDKVNRDSVRSIQKSIFTVCLDATMPRVSEDVYRSHVAGQMLHGGGSRLNSGNRWFDKTLQFIVAEDGSCGLVYEHAAAEGPPIVTLLDYVIEYTKKPELVRSPLVPLPMPKKLRFNITPEIKSDIEKAKQNLSIMIQDLDITVMVFHHFGKDFPKSEKLSPDAFIQMALQLAYYRIYGQACATYESASLRMFHLGRTDTIRSASMDSLTFVKAMDDSSVTEHQKVELLRKAVQAHRGYTDRAIRGEAFDRHLLGLKLQAIEDLVSMPDIFMDTSYAIAMHFHLSTSQVPAKTDCVMFFGPVVPDGYGVCYNPMEAHINFSLSAYNSCAETNAARLAHYLEKALLDMRALLQSHPRAKL
Km [5]: 3800 µM | Km [6]: 300 µM
